High-throughput results as filed in PubChem BioAssay.
Myeloid diff 2: promotes myeloid progenitor differentiation. ER-HoxA9 myeloid progenitors, lysozyme-GFP differentiation, flow cytometry. hit rate 1% among 360,000. calls only at 10 µM;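 active means normalized GFP-positive differentiation at or above the plate's own cutoff, the solvent-only control mean plus 3 SD; inconclusive means no clear call, values can overlap the other calls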;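 further: cells exposed to compound for four days before flow analysis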
ATG4B inhibitor: blocks human ATG4B protease cleavage of LC3 substrate; inhibition, % at 8.33 µM; ATG4B cleavage of LC3-PLA2, NBD-HPC fluorescence, 1 h; hit rate 0.51% among 340,000; Q9Y4P1; in the data active means inhibition above about 40%
Exocytosis inh: blocks lytic granule exocytosis; inhibition, % at 10 µM; AID 651702; TALL-104 LAMP-1 surface exposure, flow cytometry; cells stimulated with thapsigargin and PMA; hit rate 0.66% among 360,000;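 active means inhibition above about 55%, limit read from the data; inconclusive means no clear call, values can overlap the other calls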
CendR NRP1 mod: alters CendR peptide binding to human NRP-1; O14786; FAM-RPARPAR peptide binding to NRP-1, fluorescence polarization; inhibition, % at 25 µM; hit rate 0.85% among 360,000;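 active means inhibition or corrected inhibition above about 18%, plus a signal ratio from 0.5 to 1.5, limit read from the data, passing the limit was not always enough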
ABCB6 inh MLPCN: human ABCB6 transporter inhibition. Q9NP58. K562-ABCB6 porphyrin accumulation, flow cytometry, 1 h; hits give low values. fluorescence ratio to DMSO, % at 10 µM. hit rate 0.19% among 360,000;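 active means fluorescence ratio to DMSO below 75%, the collection mean minus 3 SD; inconclusive means too few cells collected in the well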;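 further: signal is porphyrin accumulated inside mitochondria; lower ratio means ABCB6 inhibition with less porphyrin fluorescence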
Arr AP2 block: inhibitors of human beta-arrestin and AP2 interaction; FITC-arrestin peptide / GST-AP2 beads, flow cytometry; AP2 beta2 appendage carries R879A mutation; inhibition, % at 10 µM; hit rate 0.31% among 340,000; AID 504490;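 active means inhibition above a set limit, near 3 SD of compounds lacking own fluorescence, cut at about 54% in these data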
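System: GST-AP2 R879A bound to glutathione beads, E. coli-expressed. Also added: 50 nM FITC-arrestin peptide. Schedule: compound with beads 12 min RT, then probe 1 h RT. Signal: bead flow cytometry, FITC channel. Read-out basis: percent response.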
Arr AP2 CP1: blocks beta-arrestin peptide binding to human AP2; shares compounds with Arr AP2 block; GST-AP2 beads, FITC arrestin peptide binding, flow cytometry; GST-fused beta2-adaptin appendage, R879A mutant; inhibition, % at 10 µM; hit rate 2% among 1,300; AID 504908;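 active means inhibition above a set limit, roughly 3 SD of non-fluorescent compound noise, cut at about 38% in these data; inactive means inhibition at or below that limit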;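 further: loss of bead fluorescence from 50 nM FITC arrestin peptide bound to appendage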
GST GSH counter: GST-GSH bead binding interference, counter-screen; shares compounds with Arr AP2 block; GST-fluorescein binding to GSH beads, fluorescence; inhibition, % at 10 µM; hit rate 2% among 1,300;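 active means inhibition above 50%, about 3 SD of the inhibition seen with non-fluorescent compounds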;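 further: fluorescein maleimide labelled GST captured on 4 micron glutathione beads; higher means more loss of bead fluorescence from quenching or blocked binding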
Large screens that a line does not name were inactive (follow-up assays come after a bar, where shown). Sampled rows, rich in hits. Any-hit rate of the full collection: about 3.3%.

CCOc1cccc(-c2cc(=O)[nH][nH]2)c1	Arr AP2 block 74 | Arr AP2 CP1 inactive | GST GSH counter inactive
O=C(NNS(=O)(=O)c1ccc(F)cc1)C1CCN(Cc2cccc(F)c2)CC1	none
COc1ccc(OC)c(/C=N/NC(=O)CC(=O)NC2CCCCC2)c1	none
CCC(Cc1ccccc1)NCc1c(C(=O)O)c(C)n(Cc2ccccc2)c1C (centres undefined)	none
CC(C)C1OC(c2cccc(NC(=O)c3cccs3)c2)OCC1(C)C (centres undefined)	none
Cc1cc(NC(=O)CN(C)CC(=O)Nc2ccc(F)c(F)c2F)no1	none
COc1cc(C#N)c(N=C(SCC#N)N2CCOCC2)cc1OC	Arr AP2 block 59 | Arr AP2 CP1 inactive | GST GSH counter inactive
O=[N+]([O-])c1ccc2cn(C3OC(CO)C(O)C3O)nc2c1 (centres undefined)	none (no result: ATG4B inhibitor, Arr AP2 block)
COc1ccc(S(=O)(=O)N2CCN(C)CC2)cc1NC(=O)c1ccccc1	none | Arr AP2 CP1 inactive | GST GSH counter inactive
O=C(N=Nc1c(O)[nH]c2ccccc12)c1cccc(S(=O)(=O)Nc2ccccc2Cl)c1	none
CCOc1ccc(N2CC(C(=O)OCC(=O)c3ccc(OC)cc3)CC2=O)cc1 (centres undefined)	none
CC(/C=N/N1CCN(c2ccccc2)CC1)=C\c1ccccc1	none
COc1ccc(S(=O)(=O)N=N/C=C2\C=CC=CN2O)cc1OC	none (no result: ATG4B inhibitor, Arr AP2 block)
CN(C)c1ccc(C2Nc3ccccc3C(=O)N2NS(C)(=O)=O)cc1 (centres undefined)	none
CCN(C(=O)CN1C(=O)NC2(CCC(C)CC2)C1=O)C1CCCCC1 (centres undefined)	none (no result: ATG4B inhibitor, Arr AP2 block)
COc1ccc(S(=O)(=O)N2CN3CCN(C3)C2)cc1OC	none
Cc1ccc2[nH]c(=O)c3cc(C(=O)N(C)c4ccc(C)c(C)c4)sc3c2c1	Arr AP2 block 58 | Arr AP2 CP1 inactive | GST GSH counter inactive
COc1ccc(N2CCN(Cc3cc(=O)c(OCC(=O)NC4CCCC4)co3)CC2)cc1	none
Cc1nc2ccc(F)cc2cc1C(=O)NCC1CCCO1 (centres undefined)	Arr AP2 block 104.8 | Arr AP2 CP1 inactive | GST GSH counter inactive
CCN(CC)CCN(Cc1cc2cc3c(cc2[nH]c1=O)OCCO3)C(=O)NC1CCCCC1	none | Arr AP2 CP1 inactive | GST GSH counter inactive
Cn1nc(C(F)(F)F)c(/C=N/OC(=O)c2ccccc2)c1SCc1ccccc1Cl	none
O=C(O)c1cccc(N/N=C/c2sc(N3CCOCC3)nc2-c2ccccc2)c1	none
COc1cccc(C(=O)Nc2cc3c(cc2N2CCCC2)n(C)c(=O)n3C)c1	Myeloid diff 2 inconclusive | Arr AP2 CP1 inactive | GST GSH counter inactive
CSc1ccccc1C(=O)NCCOc1cccc(C)c1	none
CCCCn1nnnc1C(c1ccnc2ccccc12)N1CCN(C/C=C/c2ccccc2)CC1 (centres undefined)	none (no result: ATG4B inhibitor, Arr AP2 block)
Cc1cc(-c2ccc(C(C)C)c(S(=O)(=O)N3CCC(C)CC3)c2)on1	Myeloid diff 2 inconclusive, Arr AP2 block 58 | Arr AP2 CP1 inactive | GST GSH counter inactive
COc1cc(C(=O)Nn2cnnc2)ccc1OC(F)F	Arr AP2 block 54 | Arr AP2 CP1 inactive | GST GSH counter inactive
C=CCOC(=O)c1cn(CC)c2nc(C)ccc2c1=O	none
CC1(C(=O)NS(=O)(=O)c2cccc(F)c2)CCN1C(=O)CC1CCCC1 (centres undefined)	none (no result: ATG4B inhibitor, Arr AP2 block)
Cc1ccc(-c2nc(CN3CCN(C(=O)C4CCCO4)CC3)cs2)cc1 (centres undefined)	Myeloid diff 2 inconclusive
CN(C)c1nc(NCc2ccccc2)nc(N/N=C/c2ccc(Cl)cc2Cl)n1	none
